# What was measured:
# [1] = Antiproliferative activity against human Panel non-small cell lung cancer (8 Carcinoma cell lines) assessed as reduction in mean cell growth; format: functional; conditions: Non-small cell lung cancer cell line
# Procedure, shortened: (§1)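 NCI five-dose testing across the 58-line panel gives GI50, TGI and LC50 for each line. Subpanel lines report mean GI50 for each of the nine cancer types.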
# [2] = tested on: Panel ovarian (Carcinoma cell lines); test: Antiproliferative activity against human Panel ovarian (7 Carcinoma cell lines) assessed as reduction in mean cell growth; format: functional; procedure, shortened: as §1
# [3] = Antiproliferative activity against human Panel NCI-58 (58 Carcinoma cell lines) assessed as reduction in mean cell growth at 10 uM; format: functional; set-up: scale not given: the % may be the effect or the level left
# Procedure, shortened: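 NCI 58-cell-line screen covering leukemia, NSCLC, colon, CNS, melanoma, ovarian, renal, prostate and breast lines. Compounds given once at […] (micromolar per the line). Percent inhibition taken as 100 minus growth percent. Panel line reports the mean over all 58 lines.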
# [4] = tested on: Panel colon (Carcinoma cell lines); test: Antiproliferative activity against human Panel colon (7 Carcinoma cell lines) assessed as reduction in mean cell growth; format: functional; procedure, shortened: as §1
# [5] = tested on: Panel CNS (Carcinoma cell lines); test: Antiproliferative activity against human Panel CNS (6 Carcinoma cell lines) assessed as reduction in mean cell growth; format: functional; procedure, shortened: as §1
# [6] = tested on: Panel renal (Carcinoma cell lines); test: Antiproliferative activity against human Panel renal (8 Carcinoma cell lines) assessed as reduction in mean cell growth; format: functional; procedure, shortened: as §1
# [7] = tested on: Panel leukemia (Carcinoma cell lines); test: Antiproliferative activity against human Panel leukemia (5 Carcinoma cell lines) assessed as reduction in mean cell growth; format: functional; procedure, shortened: as §1
# [8] = tested on: Panel prostate (Carcinoma cell lines); test: Antiproliferative activity against human Panel prostate (2 Carcinoma cell lines) assessed as reduction in mean cell growth; format: functional; procedure, shortened: as §1
# [9] = tested on: Panel melanoma (Carcinoma cell lines); test: Antiproliferative activity against human Panel melanoma (9 Carcinoma cell lines) assessed as reduction in mean cell growth; format: functional; procedure, shortened: as §1
# [10] = tested on: Panel breast (Carcinoma cell lines); test: Antiproliferative activity against human Panel breast (6 Carcinoma cell lines) assessed as reduction in mean cell growth; format: functional; procedure, shortened: as §1
# [11] = tested on: MDA-MB-468; test: Antiproliferative activity against human MDA-MB-468 cells assessed as reduction in cell growth; format: functional; procedure, shortened: as §1
# [12] = tested on: COLO 205; test: Antiproliferative activity against human COLO 205 cells assessed as total growth inhibition; format: functional; procedure, shortened: as §1
# [13] = tested on: RXF 393; test: Antiproliferative activity against human RXF 393 cells assessed as reduction in cell growth; format: functional; procedure, shortened: as §1
# [14] = tested on: SNB-75; test: Cytotoxicity against human SNB-75 cells; format: functional; conditions: read-out: LC50 (the source's name)
# Procedure, shortened: (§2)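 Run in the US NCI 58-cell-line screen covering nine cancer types (leukemia, NSCLC, colon, CNS, melanoma, ovarian, renal, prostate, breast). Five-dose mode gave GI50, TGI and LC50 values for each cell line. In the single-dose pre-screen, % inhibition was taken as 100 minus growth percentage.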
# [15] = tested on: SNB-75; test: Antiproliferative activity against human SNB-75 cells assessed as reduction in cell growth; format: functional; procedure, shortened: as §1
# [16] = tested on: K562; test: Cytotoxicity against human k562 cells; format: functional; conditions: read-out: LC50 (the source's name); procedure, shortened: as §2
# [17] = tested on: MDA-MB-468; test: Cytotoxicity against human MDA-MB-468 cells; format: functional; conditions: read-out: LC50 (the source's name); procedure, shortened: as §2
# [18] = tested on: RXF 393; test: Antiproliferative activity against human RXF 393 cells assessed as total growth inhibition; format: functional; procedure, shortened: as §1
# [19] = tested on: NCI/ADR-RES; test: Antiproliferative activity against human NCI/ADR-RES cells assessed as total growth inhibition; format: functional; procedure, shortened: as §1
# [20] = tested on: PC-3; test: Antiproliferative activity against human PC-3 cells assessed as reduction in cell growth; format: functional; procedure, shortened: as §1
# [21] = tested on: HCT-15; test: Antiproliferative activity against human HCT-15 cells assessed as total growth inhibition; format: functional; procedure, shortened: as §1
# [22] = tested on: K562; test: Antiproliferative activity against human K562 cells assessed as reduction in cell growth; format: functional; procedure, shortened: as §1
# [23] = tested on: HCT-15; test: Cytotoxicity against human HCT-15 cells; format: functional; conditions: read-out: LC50 (the source's name); procedure, shortened: as §2
# [24] = tested on: COLO 205; test: Antiproliferative activity against human COLO 205 cells assessed as reduction in cell growth; format: functional; procedure, shortened: as §1
# [25] = tested on: K562; test: Antiproliferative activity against human K562 cells assessed as total growth inhibition; format: functional; procedure, shortened: as §1
# [26] = tested on: Serine/threonine-protein kinase B-raf (Homo sapiens), P15056 [V600E]; test: Inhibition of B-RAF V600E mutant (unknown origin) at 10 uM using […] as substrate incubated for 40 mins in presence of [gamma33P]ATP by scintillation counting based hotspot kinase assay relative to control
# Sequence of Serine/threonine-protein kinase B-raf (Homo sapiens), P15056 [V600E] (P15056 whole entry V600E): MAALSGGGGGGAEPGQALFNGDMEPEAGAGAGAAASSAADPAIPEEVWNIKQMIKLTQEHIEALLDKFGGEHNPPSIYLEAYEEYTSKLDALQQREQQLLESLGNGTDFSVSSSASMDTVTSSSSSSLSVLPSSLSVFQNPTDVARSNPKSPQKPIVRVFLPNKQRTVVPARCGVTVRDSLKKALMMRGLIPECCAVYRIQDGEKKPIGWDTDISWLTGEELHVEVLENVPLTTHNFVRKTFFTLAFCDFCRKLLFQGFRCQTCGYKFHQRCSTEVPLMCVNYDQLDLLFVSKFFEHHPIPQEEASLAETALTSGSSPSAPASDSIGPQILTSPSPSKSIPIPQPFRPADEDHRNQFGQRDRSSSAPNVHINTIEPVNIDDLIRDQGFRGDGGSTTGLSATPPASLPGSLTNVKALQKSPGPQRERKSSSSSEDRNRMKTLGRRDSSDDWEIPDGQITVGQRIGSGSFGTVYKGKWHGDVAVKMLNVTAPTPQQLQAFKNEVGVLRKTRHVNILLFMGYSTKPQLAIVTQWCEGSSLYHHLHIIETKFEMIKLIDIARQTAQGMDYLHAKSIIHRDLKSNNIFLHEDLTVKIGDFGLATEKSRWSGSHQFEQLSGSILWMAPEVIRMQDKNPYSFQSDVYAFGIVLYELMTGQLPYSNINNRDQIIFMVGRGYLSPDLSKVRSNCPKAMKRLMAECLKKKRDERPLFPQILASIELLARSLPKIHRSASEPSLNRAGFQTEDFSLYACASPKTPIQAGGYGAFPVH
# [27] = tested on: HOP-92; test: Antiproliferative activity against human HOP-92 cells assessed as reduction in cell growth; format: functional; procedure, shortened: as §1
# [28] = tested on: SK-MEL-5; test: Antiproliferative activity against human SK-MEL-5 cells assessed as reduction in cell growth; format: functional; procedure, shortened: as §1
# [29] = tested on: NCI/ADR-RES; test: Antiproliferative activity against human NCI/ADR-RES cells assessed as reduction in cell growth; format: functional; procedure, shortened: as §1
# [30] = tested on: SK-MEL-5; test: Antiproliferative activity against human SK-MEL-5 cells assessed as total growth inhibition; format: functional; procedure, shortened: as §1
# [31] = tested on: PC-3; test: Cytotoxicity against human PC-3 cells; format: functional; procedure, shortened: as §2
# [32] = tested on: RXF 393; test: Cytotoxicity against human RXF 393 cells; format: functional; procedure, shortened: as §2
# [33] = target: RAF proto-oncogene serine/threonine-protein kinase (Homo sapiens, UniProt P04049); test: Inhibition of RAF1 (unknown origin) at 10 uM using […] as substrate incubated for 40 mins in presence of [gamma33P]ATP by scintillation counting based hotspot kinase assay relative to control
# Sequence of RAF proto-oncogene serine/threonine-protein kinase (P04049 whole entry): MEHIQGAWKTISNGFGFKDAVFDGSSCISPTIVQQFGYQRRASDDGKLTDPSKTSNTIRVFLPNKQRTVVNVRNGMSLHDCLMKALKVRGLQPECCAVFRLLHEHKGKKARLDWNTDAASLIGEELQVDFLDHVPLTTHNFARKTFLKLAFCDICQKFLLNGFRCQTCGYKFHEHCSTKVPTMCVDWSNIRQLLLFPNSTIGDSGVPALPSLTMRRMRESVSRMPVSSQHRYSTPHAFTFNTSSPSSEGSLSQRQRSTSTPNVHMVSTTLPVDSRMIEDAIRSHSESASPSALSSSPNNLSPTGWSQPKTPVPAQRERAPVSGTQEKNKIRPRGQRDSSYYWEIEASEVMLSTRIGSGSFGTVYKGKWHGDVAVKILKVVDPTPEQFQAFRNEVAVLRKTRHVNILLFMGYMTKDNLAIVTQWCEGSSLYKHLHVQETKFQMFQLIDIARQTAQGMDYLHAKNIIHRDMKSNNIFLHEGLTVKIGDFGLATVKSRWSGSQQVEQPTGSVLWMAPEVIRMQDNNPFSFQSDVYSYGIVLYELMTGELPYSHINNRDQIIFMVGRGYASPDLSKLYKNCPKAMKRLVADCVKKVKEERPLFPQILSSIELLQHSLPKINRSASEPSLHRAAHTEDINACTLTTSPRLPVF
# [34] = tested on: PC-3; test: Antiproliferative activity against human PC-3 cells assessed as total growth inhibition; format: functional; procedure, shortened: as §1
# [35] = target: Epidermal growth factor receptor (Homo sapiens) (UniProt P00533); test: Inhibition of EGFR (unknown origin) at 10 uM using […] as substrate incubated for 40 mins in presence of [gamma33P]ATP by scintillation counting based hotspot kinase assay relative to control
# Sequence of Epidermal growth factor receptor (Homo sapiens) (P00533 whole entry): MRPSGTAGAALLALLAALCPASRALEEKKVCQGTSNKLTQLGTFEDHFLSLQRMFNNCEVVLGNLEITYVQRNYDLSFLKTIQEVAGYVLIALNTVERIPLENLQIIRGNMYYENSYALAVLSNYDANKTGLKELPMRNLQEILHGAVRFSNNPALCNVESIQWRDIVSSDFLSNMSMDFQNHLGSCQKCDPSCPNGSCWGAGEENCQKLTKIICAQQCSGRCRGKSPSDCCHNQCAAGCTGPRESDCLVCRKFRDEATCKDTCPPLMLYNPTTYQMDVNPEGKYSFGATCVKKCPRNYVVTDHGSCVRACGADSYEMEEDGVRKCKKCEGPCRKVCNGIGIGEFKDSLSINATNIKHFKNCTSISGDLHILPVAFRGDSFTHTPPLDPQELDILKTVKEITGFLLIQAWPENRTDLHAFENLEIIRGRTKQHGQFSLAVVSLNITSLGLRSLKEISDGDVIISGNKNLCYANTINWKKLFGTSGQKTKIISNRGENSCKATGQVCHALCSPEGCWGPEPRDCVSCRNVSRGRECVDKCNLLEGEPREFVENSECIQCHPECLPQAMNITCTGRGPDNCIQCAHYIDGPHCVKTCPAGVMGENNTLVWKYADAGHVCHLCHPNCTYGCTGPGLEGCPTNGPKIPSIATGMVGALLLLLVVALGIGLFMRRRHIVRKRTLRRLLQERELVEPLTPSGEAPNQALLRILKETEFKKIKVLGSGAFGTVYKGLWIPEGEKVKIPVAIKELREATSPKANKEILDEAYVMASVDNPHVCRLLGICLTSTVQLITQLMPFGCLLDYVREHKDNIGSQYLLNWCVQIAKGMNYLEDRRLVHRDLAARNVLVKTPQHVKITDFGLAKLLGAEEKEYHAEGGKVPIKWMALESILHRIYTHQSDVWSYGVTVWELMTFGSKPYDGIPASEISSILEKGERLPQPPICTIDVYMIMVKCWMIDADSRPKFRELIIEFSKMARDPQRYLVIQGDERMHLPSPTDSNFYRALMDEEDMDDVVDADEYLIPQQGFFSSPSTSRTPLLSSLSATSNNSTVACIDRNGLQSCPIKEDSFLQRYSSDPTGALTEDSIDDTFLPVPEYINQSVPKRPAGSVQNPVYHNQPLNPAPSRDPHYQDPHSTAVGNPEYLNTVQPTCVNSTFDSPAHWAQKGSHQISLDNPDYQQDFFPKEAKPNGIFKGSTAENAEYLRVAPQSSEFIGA
# [36] = species: Homo sapiens; test: Inhibition of ABL […] mutant (unknown origin) at 10 uM using […] as substrate incubated for 40 mins in presence of [gamma33P]ATP by scintillation counting based hotspot kinase assay relative to control
# [37] = tested on: NCI/ADR-RES; test: Cytotoxicity against human NCI/ADR-RES cells; format: functional; procedure, shortened: as §2
# [38] = target: Tyrosine-protein kinase ABL1 (Homo sapiens) (UniProt P00519); test: Inhibition of ABL (unknown origin) at 10 uM using […] as substrate incubated for 40 mins in presence of [gamma33P]ATP by scintillation counting based hotspot kinase assay relative to control
# Sequence of Tyrosine-protein kinase ABL1 (Homo sapiens) (P00519 whole entry): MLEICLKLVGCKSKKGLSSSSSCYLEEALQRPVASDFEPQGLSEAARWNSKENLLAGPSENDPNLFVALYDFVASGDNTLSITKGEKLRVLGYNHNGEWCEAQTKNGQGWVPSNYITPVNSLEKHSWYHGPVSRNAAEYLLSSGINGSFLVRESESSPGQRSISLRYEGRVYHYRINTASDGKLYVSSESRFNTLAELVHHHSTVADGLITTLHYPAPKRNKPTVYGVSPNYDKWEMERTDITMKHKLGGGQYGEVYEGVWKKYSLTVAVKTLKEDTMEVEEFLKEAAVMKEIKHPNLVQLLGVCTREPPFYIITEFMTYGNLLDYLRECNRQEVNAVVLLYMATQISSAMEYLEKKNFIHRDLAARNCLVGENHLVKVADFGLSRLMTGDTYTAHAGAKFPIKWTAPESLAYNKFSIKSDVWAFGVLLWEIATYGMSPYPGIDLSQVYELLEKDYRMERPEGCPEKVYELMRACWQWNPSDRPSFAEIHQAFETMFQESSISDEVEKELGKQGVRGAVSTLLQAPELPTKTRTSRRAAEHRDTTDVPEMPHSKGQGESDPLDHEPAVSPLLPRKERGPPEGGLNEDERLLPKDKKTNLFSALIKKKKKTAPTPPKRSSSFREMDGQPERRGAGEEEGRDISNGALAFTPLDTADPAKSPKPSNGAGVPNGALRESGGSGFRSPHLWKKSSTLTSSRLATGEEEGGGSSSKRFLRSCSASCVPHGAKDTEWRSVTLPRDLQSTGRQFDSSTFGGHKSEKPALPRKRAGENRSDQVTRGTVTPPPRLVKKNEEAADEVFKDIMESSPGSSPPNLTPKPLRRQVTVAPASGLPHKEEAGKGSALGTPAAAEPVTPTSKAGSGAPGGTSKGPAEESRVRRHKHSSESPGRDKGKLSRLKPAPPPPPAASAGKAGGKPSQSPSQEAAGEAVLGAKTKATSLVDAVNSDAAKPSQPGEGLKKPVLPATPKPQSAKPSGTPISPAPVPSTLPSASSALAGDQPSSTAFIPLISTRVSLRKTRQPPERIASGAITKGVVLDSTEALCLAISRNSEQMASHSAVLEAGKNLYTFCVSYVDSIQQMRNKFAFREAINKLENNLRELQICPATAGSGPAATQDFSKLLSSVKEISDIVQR
# [39] = tested on: SNB-75; test: Antiproliferative activity against human SNB-75 cells assessed as total growth inhibition; format: functional; procedure, shortened: as §1
# [40] = tested on: HCT-15; test: Antiproliferative activity against human HCT-15 cells assessed as reduction in cell growth; format: functional; procedure, shortened: as §1
# [41] = target: Serine/threonine-protein kinase B-raf (Homo sapiens) (UniProt P15056); test: Inhibition of B-RAF (unknown origin) at 10 uM using […] as substrate incubated for 40 mins in presence of [gamma33P]ATP by scintillation counting based hotspot kinase assay relative to control
# Sequence of Serine/threonine-protein kinase B-raf (Homo sapiens) (P15056 whole entry): as the sequence (P15056 whole entry V600E) above, with E600V counted along it
# [42] = tested on: HOP-92; test: Antiproliferative activity against human HOP-92 cells assessed as total growth inhibition; format: functional; procedure, shortened: as §1
# [43] = tested on: COLO 205; test: Cytotoxicity against human COLO 205 cells; format: functional; procedure, shortened: as §2
# [44] = tested on: SK-MEL-5; test: Cytotoxicity against human SK-MEL-5 cells; format: functional; procedure, shortened: as §2
# [45] = tested on: MDA-MB-468; test: Antiproliferative activity against human MDA-MB-468 cells assessed as total growth inhibition; format: functional; procedure, shortened: as §1
# [46] = tested on: HOP-92; test: Cytotoxicity against human HOP-92 cells; format: functional; procedure, shortened: as §2
structure (smiles),measurement,setting,value
COc1cccc(-c2nn(-c3ccccc3)cc2-c2ccnc(NCCNC(=O)Nc3ccc(Cl)c(Cl)c3)c2)c1,GI50,[1],3.02 µM
same,GI50,[2],4.72 µM
same,Activity,[3],>80%
same,GI50,[4],3.73 µM
same,GI50,[5],7.19 µM
same,GI50,[6],4.63 µM
same,GI50,[7],3.4 µM
same,GI50,[8],5.95 µM
same,GI50,[9],4.15 µM
same,GI50,[10],3.35 µM
CNC(=O)c1cc(Oc2ccc(NC(=O)Nc3ccc(Cl)c(C(F)(F)F)c3)cc2)ccn1 [SORAFENIB],GI50,[11],1.99 µM
same,GI50,[1],2.25 µM
same,TGI,[12],5.01 µM
same,GI50,[13],2.51 µM
same,CC50,[14],7.94 µM
same,GI50,[15],3.16 µM
same,GI50,[2],2.88 µM
same,CC50,[16],100 µM
same,CC50,[17],50.1 µM
same,TGI,[18],10 µM
same,TGI,[19],15.8 µM
same,GI50,[4],2.19 µM
same,GI50,[5],2.33 µM
same,GI50,[6],2.94 µM
same,GI50,[20],1.99 µM
same,TGI,[21],10 µM
same,GI50,[7],2.43 µM
same,GI50,[22],3.16 µM
same,GI50,[8],2.58 µM
same,CC50,[23],50.1 µM
same,GI50,[9],1.87 µM
same,GI50,[10],2.17 µM
same,GI50,[24],1.99 µM
same,TGI,[25],100 µM
COc1cccc(-c2nn(-c3ccccc3)cc2-c2ccnc(NCCNC(=O)Nc3cccc(C(F)(F)F)c3)c2)c1,inhibition,[26],36.2%
same,GI50,[11],1.7 µM
same,GI50,[1],2.03 µM
same,TGI,[12],3.34 µM
same,GI50,[27],1.46 µM
same,GI50,[28],1.73 µM
same,GI50,[13],1.53 µM
same,CC50,[14],100 µM
same,GI50,[15],1.62 µM
same,GI50,[2],2.54 µM
same,CC50,[16],100 µM
same,GI50,[29],2.22 µM
same,TGI,[30],3.55 µM
same,TGI,[18],4.63 µM
same,Activity,[3],>80%
same,TGI,[19],5.75 µM
same,LC50,[31],100 µM
same,GI50,[4],1.98 µM
same,GI50,[5],2.07 µM
same,LC50,[32],25 µM
same,inhibition,[33],45.1%
same,GI50,[6],2.14 µM
same,TGI,[34],15.7 µM
same,inhibition,[35],-2.09%
same,GI50,[20],2.02 µM
same,TGI,[21],4.7 µM
same,inhibition,[36],2.92%
same,LC50,[37],100 µM
same,inhibition,[38],13.4%
same,TGI,[39],100 µM
same,GI50,[40],1.7 µM
same,GI50,[7],2.04 µM
same,GI50,[22],2.13 µM
same,inhibition,[41],14%
same,GI50,[8],3.09 µM
same,TGI,[42],7.65 µM
same,LC50 (lethal concentration 50%),[43],6.95 µM
same,CC50,[23],100 µM
same,LC50,[44],7.82 µM
same,GI50,[9],1.91 µM
same,TGI,[45],3.5 µM
same,GI50,[10],2.23 µM
same,GI50,[24],1.88 µM
same,TGI,[25],100 µM
same,LC50,[46],100 µM
